# Source: PubChem BioAssay (several laboratories)
# Hits are enriched below; roughly 12% of the tested compounds scored in any of these assays.
# Diaph act CS – activates diaphorase or chemically reduces, flagging diaphorase assay artifacts. Diaphorase/resazurin coupled assay, resorufin fluorescence, 16 min; hits give high values; 1 = vehicle wells, 0 = NADH-free wells. activation factor at 20 µM. 190,000 tested, 0.005% active. AID 1229;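 active means diaphorase activity raised at least twofold by the compound at 20 µM; inactive means activation factor below 2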
#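 Material: Clostridium kluyveri diaphorase, purified enzyme; Quantity: enzyme 0.07 U/mL final; Medium: HEPES pH 7.4 buffer with MgCl2 and Tween 20; Dosing: single compound dose of 20 µM, 1% DMSO final; Schedule: 16 min reaction at room temperature; Measured by: red resorufin fluorescence at 544/590 nm excitation/emission.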
# WT yeast gro inh – growth inhibition of WT yeast, mitochondrial fusion screen | mitochondrial fusion phenotypic screen, WT strain | inhibition, % at 10 µM | AID 1362 | 190,000 tested, 2.1% active; in the data active means inhibition above about 58%; tested in S. cerevisiae
# Lmaj promast – inhibitors of Leishmania major promastigote growth; Leishmania major promastigotes, resazurin fluorescence viability; 200,000 tested, 9% active; inhibition, % at 10 µM; in the data active means inhibition above about 50%;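 further: promastigotes grown with compound for 44 hours at 28 °C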
# Diaph inh CS – counter-screen for diaphorase-based assays: diaphorase inhibitors and chemical oxidizers; inhibition, % at 20 µM; diaphorase resazurin-to-resorufin fluorescence, NADH, 16 min; bacterial (C. kluyveri) enzyme, not human; 190,000 tested, 0.69% active;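 active means primary screen inhibition at 20 µM above a set limit, cut at about 50% in these data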;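 further: plate controls were DMSO with full reaction for no effect and wells lacking NADH for full effect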
#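 Test system: bacterial diaphorase enzyme (C. kluyveri); Quantity: 0.14 U/mL diaphorase, enzyme working solution; Times: reaction incubation of 16 min at room temperature; Measured by: fluorescence of resorufin formed from resazurin, Ex 544/Em 590 nm; Benchmarks: positive control minus NADH, DMSO neutral control.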
# KCC2 mod – modulators of human KCC2 chloride dependent transport; KCC2 cells, thallium flux FluoZin-2 fluorescence; B-score of Tl+ flux slope (higher = more flux/activation; lower = inhibition) at 10 µM; 190,000 tested, 2.2% active; AID 1456;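 active means thallium flux slope and its plate-corrected score both differing from the plate sample mean at a set confidence after two filtering rounds, in either direction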;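 further: slope of fluorescence scaled to starting intensity during 10 to 20 s after thallium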
# Target sequence (Q9H2X9 whole entry, looked up): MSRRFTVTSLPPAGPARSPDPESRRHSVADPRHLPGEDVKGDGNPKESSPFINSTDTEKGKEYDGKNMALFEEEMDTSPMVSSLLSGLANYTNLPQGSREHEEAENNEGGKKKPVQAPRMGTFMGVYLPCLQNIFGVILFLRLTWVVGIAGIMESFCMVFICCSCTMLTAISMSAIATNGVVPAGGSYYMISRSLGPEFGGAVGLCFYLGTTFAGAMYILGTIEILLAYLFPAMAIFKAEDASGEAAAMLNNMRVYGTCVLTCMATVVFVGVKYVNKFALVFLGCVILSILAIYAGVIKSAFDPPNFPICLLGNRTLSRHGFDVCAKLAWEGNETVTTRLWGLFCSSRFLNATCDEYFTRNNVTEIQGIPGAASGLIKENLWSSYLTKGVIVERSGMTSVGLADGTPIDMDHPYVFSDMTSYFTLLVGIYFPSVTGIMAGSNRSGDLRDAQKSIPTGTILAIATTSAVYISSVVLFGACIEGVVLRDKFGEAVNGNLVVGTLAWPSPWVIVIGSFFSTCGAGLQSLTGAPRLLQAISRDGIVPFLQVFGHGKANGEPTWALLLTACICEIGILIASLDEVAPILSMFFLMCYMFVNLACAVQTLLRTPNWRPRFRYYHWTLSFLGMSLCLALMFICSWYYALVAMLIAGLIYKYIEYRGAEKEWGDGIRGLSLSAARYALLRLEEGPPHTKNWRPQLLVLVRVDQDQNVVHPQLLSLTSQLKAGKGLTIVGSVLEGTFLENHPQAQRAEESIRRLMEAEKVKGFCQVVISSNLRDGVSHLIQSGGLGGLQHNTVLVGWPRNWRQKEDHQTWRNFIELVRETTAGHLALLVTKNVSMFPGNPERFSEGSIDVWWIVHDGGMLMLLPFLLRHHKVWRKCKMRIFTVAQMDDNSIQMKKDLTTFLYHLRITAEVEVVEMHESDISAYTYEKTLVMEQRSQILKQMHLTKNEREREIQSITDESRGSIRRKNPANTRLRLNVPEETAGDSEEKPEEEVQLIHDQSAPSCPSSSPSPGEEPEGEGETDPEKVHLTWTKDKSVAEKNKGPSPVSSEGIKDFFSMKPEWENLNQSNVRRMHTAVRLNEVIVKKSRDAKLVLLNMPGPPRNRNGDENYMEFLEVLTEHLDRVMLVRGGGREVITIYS
# ROMK primary – modulates human ROMK potassium channel activity. P48048. Tet-inducible ROMK, thallium flux fluorescence; actives lie on both sides. B-score at 10 µM. 130,000 tested, 2% active;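 active means signal ratio slope over the read window, or its plate-corrected B-score, at least 3 SD from the plate mean, either direction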;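 further: B-score of the F/F0 ratio slope over 7 to 12 s after thallium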
# KCC2 secondary – confirmation of human KCC2 transport modulators; shares compounds with KCC2 mod; HEK293-KCC2, thallium flux, FluoZin2 fluorescence; hits give high values; normalised thallium flux (F/F0 slope) at 10 µM; 3,700 tested, 15% active;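 active means thallium flux slope above the same plate's solvent-only control mean plus 3 SD; inconclusive means the two replicate wells disagree; inactive means no significant difference from solvent-only control wells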
# KCC2 bumet counter – thallium flux persisting under bumetanide in KCC2 cells, counter-screen secondary assay; 3,700 tested, 49% active; AID 1714; shares compounds with KCC2 mod; HEK293-KCC2 + bumetanide/ouabain, thallium flux FluoZin2; hits give high values; normalized thallium flux at 10 µM;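 active means thallium entry rate above the same plate's blocked-transporter control wells by more than 3 SD; inconclusive means the two repeat wells disagree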;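 further: raw slope of fluorescence over initial fluorescence between 10 and 20 s after thallium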
# KCC2 sec2 – confirmation of human KCC2 transport modulators. shares compounds with KCC2 mod. HEK293-KCC2, thallium flux FluoZin2 fluorescence; actives lie on both sides; F/F0 rise rate, 10–20 s post-thallium. normalized thallium flux at 10 µM. 3,700 tested, 23% active;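 active means thallium flux slope more than 3 SD above or below the plate's solvent-only control mean, mostly below; inconclusive means the two repeat wells disagreed; inactive means no significant shift from solvent-only controls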;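 further: raw slope with 0.1% DMSO as baseline and bumetanide as block control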
# HEK counter1 – parental HEK flux effect, counter-screen; thallium flux rate (normalised fluorescence) at 10 µM; shares compounds with KCC2 mod; HEK293 parental cells, thallium flux FluoZin2, ouabain; baseline-ratio fluorescence slope, 10–20 s after thallium; 3,700 tested, 46% active;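 active means thallium flux rate significantly above the same plate's solvent-only control wells, beyond their mean plus 3 SD; inconclusive means the two replicate wells gave conflicting results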
# KCC2 ouabain – KCC2 (human) modulation, ouabain retest | HEK293-KCC2, thallium flux FluoZin2 fluorescence; bidirectional: low = inhibitor, high = activator | 3,700 tested, 48% active | shares compounds with KCC2 mod | raw Tl+ flux slope (below DMSO = inhibition, above = activation) at 10 µM;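 active means thallium flux slope beyond 3 SD from same-plate DMSO control mean in most replicates, usually higher, sometimes lower; inconclusive means repeat tests gave conflicting results; inactive means no significant difference from controls in most replicates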;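 further: slope of initial-normalized fluorescence between seconds 10 and 20 after thallium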
# HEK counter2 – counter-screen for KCC2 modulators: effect in parental HEK293 cells; thallium flux slope at 10 µM; 3,700 tested, 33% active; AID 1718; thallium flux FluoZin-2 fluorescence slope; shares compounds with KCC2 mod;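 active means thallium flux slope above the same plate's solvent-control mean plus 3 SD in both duplicate wells; inconclusive means duplicate wells that disagreed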;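 further: run without ouabain in cells lacking the KCC2 cotransporter; slope of fluorescence scaled to its starting value between 10 and 20 s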
# * hit, by the source's call; ? = inconclusive; · = no result shown.
SMILES,Diaph act CS,WT yeast gro inh,Lmaj promast,Diaph inh CS,KCC2 mod,ROMK primary,KCC2 secondary,KCC2 bumet counter,KCC2 sec2,HEK counter1,KCC2 ouabain,HEK counter2
O=C(NCc1ccco1)c1ccc(=O)[nH]n1,1,10,-2,0,·,-0.34,·,·,·,·,·,·
Cc1ccc(Nc2nc(-c3ccc(S(=O)(=O)N4CCOCC4)cc3)cs2)cc1,·,·,24,·,-0.39,·,·,·,·,·,·,·
O=C(c1ccccc1)N1CCN(Cc2ccccc2Br)CC1,0.8,14,3,18,·,·,·,·,·,·,·,·
Cc1cc(=S)[nH]c2ccccc12,1,-10,-6,1,5.8*,-0.012,0.0084,0.015*,0.029,0.015*,?,0.015*
CCOc1ccccc1Nc1nnc(SCC(=O)Nc2ccc3[nH]c(=O)[nH]c3c2)s1,0.6,8,-1,41,-0.031,0.21,·,·,·,·,·,·
O=C(N/N=C/C1CC=CCC1)c1cc2ccccc2cc1O (stereo not given),0.7,0,-1,26,4.4*,-0.87,?,0.029*,0.036,0.015*,?,0.012*
O=C(NNc1nc2c(F)cccc2s1)c1ccc(F)cc1,1,-11,-3,4,-0.14,0.091,·,·,·,·,·,·
COc1cc(OC)c(C2=NOC(C(=O)N3CCc4ccccc4C3)C2)cc1Cl (stereo not given),1,23,2,3,-3.2*,·,0.0057,0.0039,0.024*,0.0074,?,0.0092
Cc1ccc(S(=O)(=O)NN2C(=O)/C(=C/c3cccs3)SC2=S)cc1,·,·,·,·,27*,0.45,0.0062,0.053*,0.05*,0.045*,0.051*,0.043*
Cc1noc(C)c1S(=O)(=O)N1CCC(C(=O)N2CCN(c3ccc(F)cc3)CC2)CC1,0.9,4,4,11,-4.9*,-0.12,0.0056,?,0.026*,0.007,?,0.011
CCSC1=C(C#N)C2(CCCCC2)C(C#N)=C(N)N1,0.8,-5,20,17,-4.1*,·,0.0074,0.0054,0.03,?,0.019,0.0093
COC(=O)CCCCC1SCC(NC(=O)c2ccccc2)C1=O (stereo not given),0.9,16,-3,8,·,0.36,·,·,·,·,·,·
O=C(O)c1ccc(OCc2cn3ccccc3n2)cc1,·,·,·,·,-1.1,·,·,·,·,·,·,·
COc1ccc(-c2nnc(-c3ccc(OCC(C)C)cc3)o2)cc1,1,18,-1,1,-5.5*,·,0.016,0.0051,0.029,0.0077,0.017,0.01
O=C(NC(=S)Nc1ccc(S(=O)(=O)N2CCCC2)cc1)c1cccs1,0.7,13,7,27,4.5,0.81,·,·,·,·,·,·
O=C(NCCCn1ccnc1)C(Cc1ccc([N+](=O)[O-])cc1)N1C(=O)c2ccccc2C1=O (stereo not given),0.9,-14,-3,7,0.42,·,·,·,·,·,·,·
COc1ccc(OCc2cccc(C(=O)O)c2)cc1,1,4,·,3,·,·,·,·,·,·,·,·
CSc1nnc(-c2cnccn2)n1CCCN1CCCC1=O,0.9,5,-4,5,8.2*,0.7,0.0073,0.0043,0.032,0.0074,0.02,0.01
Cc1cc(C(=O)NNC(=O)c2cccc(Cl)c2)no1,·,·,·,·,7.4*,·,0.0068,0.014*,0.032,0.014*,?,0.018*
Oc1ccc(-c2n[nH]c(=S)n2Cc2ccco2)cc1,0.9,25,-9,10,1.4,0.49,·,·,·,·,·,·
Cc1cccc(NCc2ccccc2OCc2ccccc2F)c1,0.8,5,-2,23,-0.3,0.52,·,·,·,·,·,·
COc1ccccc1NC(=O)CN1C(=O)C(C)SC(C)C1=O (stereo not given),1,9,-6,1,-0.41,·,·,·,·,·,·,·
O=C(NC(NCc1ccccc1)C(Cl)(Cl)Cl)c1cccnc1 (stereo not given),0.9,-10,-1,12,0.0047,·,·,·,·,·,·,·
Cc1cc(/C=C2\SC(=S)NC2=O)cc(C)c1O,·,·,·,·,7.6*,·,0.006,0.036*,0.027,0.02*,0.027*,0.02*
CCCc1nn2c(=O)c(C(c3cccc(Cl)c3)c3c(O)nc4sc(CCC)nn4c3=O)c(O)nc2s1,1,-4,-8,2,1.1,·,·,·,·,·,·,·
SMILES,Diaph act CS,WT yeast gro inh,Lmaj promast,Diaph inh CS,KCC2 mod,ROMK primary,KCC2 secondary,KCC2 bumet counter,KCC2 sec2,HEK counter1,KCC2 ouabain,HEK counter2
O=c1c2ccccc2nc(-c2ccc(Cl)cc2Cl)n1O,1,-1,1,4,5.7*,0.58,0.012*,0.02*,0.034,0.012*,0.029*,0.011
Cc1nn(C)c(C)c1/C=C1/SC(=S)NC1=O,0.9,-12,0,11,-4*,-0.55,0.01,0.0056,0.026*,0.0079,0.014*,0.011
O=C(N/N=C/c1ccc2c(c1)OCO2)C(O)c1ccccc1 (stereo not given),1,-13,0,-1,4.7*,0.079,0.0079,0.0068,0.03,0.0066,0.02,0.0099
O=C(NCC1CCCO1)C(=O)c1c[nH]c2ccccc12 (stereo not given),0.9,-13,-2,10,0.016,0.21,·,·,·,·,·,·
CCc1cc2c(=O)c(-c3cscn3)coc2cc1OC,0.8,·,·,17,·,·,·,·,·,·,·,·
Cc1ccc(SCCNC(=O)c2ccc(C)c(S(=O)(=O)Nc3ccccc3C)c2)cc1,0.8,-9,99*,20,·,·,0.0082,?,0.027,0.0064,0.015*,0.01
Cc1nc(N2CCN(Cc3ccccc3)CC2)nc2c1C(=O)CCC2,1,14,1,0,-2.9*,1.2,0.0065,0.0042,?,0.0069,0.015*,0.0095
Cc1ccc(S(=O)(=O)NCCC(c2ccccc2)c2ccco2)cc1 (stereo not given),0.9,31,-2,14,0.74,1.1,·,·,·,·,·,·
Fc1ccccc1-c1nc(NCCCN2CCOCC2)c2ccccc2n1,0.9,-2,43,11,-0.39,-1.3,·,·,·,·,·,·
